Format in all cases: cell-based
Data set [1] deals with HEK293. The data set is described as follows: Cytotoxicity against HEK293 cells assessed as cell viability at 10 uM after 24 hrs by resazurin conversion assay. Particulars: human, hek293, 24 h. A digest of the protocol:
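HEK293 cells seeded 5 × 10^5 per well, grown overnight, then exposed to 10 μM compound in stripped DMEM for 24 h; vehicle 0.4% DMSO. Wells PBS-washed, then 10 μg/mL resazurin in PBS added for 4 h; conversion read by fluorescence (excitation 535 nm). Viability relative to vehicle; at least three experiments, four technical replicates each.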
In general terms: Alamar Blue is a resazurin reagent that responds to reducing activity.

Data set [2] can be described thus: (§1) Cytotoxicity against HEK293 cells assessed as cell viability at 3 uM after 18 hrs by luciferase assay relative to control. The settings on record: human, HEK293 cells; read-out: Activity. Put shortly:
(§2)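 HEK293 cells calcium-phosphate co-transfected with PPARγ expression plasmid, PPRE-luciferase reporter and pEGFP-N1; 6 h later reseeded at 4 × 10^5/well in DMEM with 5% charcoal-stripped serum and given 3 μM compound for 18 h; vehicle 0.1% DMSO. After lysis, EGFP fluorescence relative to vehicle gave viability; n = 3–4, four technical replicates.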

Data set [3] has as its target T1, Peroxisome proliferator-activated receptor gamma (Homo sapiens) (UniProt P37231).
T1 sequence (whole entry): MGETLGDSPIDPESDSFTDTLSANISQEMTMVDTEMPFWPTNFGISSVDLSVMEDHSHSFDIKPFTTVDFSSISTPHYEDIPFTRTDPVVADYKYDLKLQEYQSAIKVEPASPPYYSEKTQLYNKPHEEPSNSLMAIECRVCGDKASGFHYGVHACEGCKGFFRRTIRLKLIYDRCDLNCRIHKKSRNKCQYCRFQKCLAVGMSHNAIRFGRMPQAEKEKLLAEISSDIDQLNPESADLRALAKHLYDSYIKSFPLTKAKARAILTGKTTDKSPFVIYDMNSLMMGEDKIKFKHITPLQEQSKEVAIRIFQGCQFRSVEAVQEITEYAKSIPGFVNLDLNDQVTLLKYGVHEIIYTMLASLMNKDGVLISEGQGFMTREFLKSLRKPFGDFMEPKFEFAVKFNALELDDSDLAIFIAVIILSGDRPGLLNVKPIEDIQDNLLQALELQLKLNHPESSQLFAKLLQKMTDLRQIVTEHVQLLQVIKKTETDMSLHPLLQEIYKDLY
As to the kind of experiment: Activation of human PPARgamma expressed in HEK293 cells assessed as maximum fold activation at 0.1 to 30 uM incubated for 18 hrs by luciferase reporter assay relative to control.

The test system of data set [4] is HEK293. Described as §1. The settings on record: human, hek293, 18 h, 3 µM. Put shortly: as §2

The values below come from ChEMBL document CHEMBL4610072, “Polyacetylenes from Oplopanax horridus and Panax ginseng: Relationship between Structure and PPARγ Activation” (J Nat Prod, 2020).

Take `CCCCCCC[C@@H]1O[C@@H]1CC#CC#CC(=O)CC`: the Activity entry with HEK293 [1] is “Non-Toxic”.
In the case of `C=C[C@@H](O)C#CC#CC/C=C\CCCCCCCCO`, the viability at 18 h, 3 µM in data set [2] was > 70%. Also, the Activity result with HEK293 [1] is “Non-Toxic”.
For `OCCCCCCCC/C=C\[C@H](O)C#CC#C[C@@H](O)CCO`, the Activity entry in the data set with HEK293 [1] is “Non-Toxic”.
Same read-out and setting: then `C=C[C@H](O)C#CC#C[C@@H](O)/C=C\CCCCCCCCOC(C)=O`, with “Non-Toxic”.
As for `CCCCCCC[C@H](O)/C=C/C#CC#C[C@H](O)CC`, the Activity result with HEK293 [1] was “Non-Toxic”.
In the case of `C=C[C@@H](O)C#CC#C/C=C/[C@@H](O)CCCCCCC`, in the data set with HEK293 [1], the Activity entry was “Non-Toxic”.
In the case of `C=C[C@H](O)C#CC#C[C@@H](O)/C=C\CCCCCCCCO`, the Activity result in the data set on HEK293 [1] was “Non-Toxic”.
Turning to `C=C[C@@H](O)C#CC#C/C=C/[C@@H](O)CCCCCCCCOC(C)=O`, the Activity result in the data set with HEK293 [1] is recorded as “Non-Toxic”.
As to `CC(=O)OCCCCCCCC/C=C\[C@H](O)C#CC#C[C@@H](O)CCO`, the Activity result in the data set with HEK293 [1] is recorded as “Non-Toxic”.
Turning to `CCCCCCC/C=C\[C@H](O)C#CC#C[C@@H](O)CC` [OPLOPANDIOL], the Activity entry with HEK293 [1] is given as “Non-Toxic”.
For `CCCCCCC/C=C\[C@H](O)C#CC#C[C@@H](O)CCO`, the Activity entry in the data set on HEK293 [1] is listed as “Non-Toxic”.
`C=C[C@@H](O)C#CC#C[C@@H](O)/C=C\CCCCCCC` [FALCARINDIOL]: in data set [3], the Emax is 3.26.
Consider `C=CCCCCC[C@@H]1O[C@@H]1CC#CC#CC(=O)CC`, for which the Activity result in the data set with HEK293 [1] is reported as “Non-Toxic”.
Same read-out and setting: then `CC[C@H](O)C#CC#C[C@@H](O)/C=C\CCCCCCCCOC(C)=O` [OPLOPANDIOL ACETATE], with “Non-Toxic”; and `C=C[C@@H](O)C#CC#C/C=C/[C@@H](O)CCCCCCCCO`, with “Non-Toxic”.
As to `C=C[C@@H](O)C#CC#CCC1OC1CCCCCCC` (some centres undefined), the viability at 18 h, 3 µM in data set [2] was > 70%. For the same compound, the Activity result in the data set with HEK293 [1] is “Non-Toxic”.
Take `C=C[C@@H](O)C#CC#CC/C=C\CCCCCCC`: the viability at 18 h, 3 µM in data set [2] was > 70%. Further, the Activity entry in the data set with HEK293 [1] was “Non-Toxic”.
With `C=C[C@H](O)C#CC#C[C@@H](O)/C=C\CCCCCCC`, the figures for the Activity entry in the data set on HEK293 [4] and in the data set with HEK293 [1] were “Toxic” and “Non-Toxic”, respectively.
As for `C=C[C@H](O)C#CC#C[C@@H](O)/C=C\C(O)CCCCCC` (some centres undefined), in the data set on HEK293 [1], the Activity result is on record as “Non-Toxic”.
On to `CC[C@H](O)C#CC#C[C@@H](O)/C=C\CCCCCCCCO`, for which, in the data set on HEK293 [1], the Activity result is recorded as “Non-Toxic”.
For the compound `C=C[C@@H](O)C#CC#CC/C=C\CCCCCCCCOC(C)=O`, the viability at 18 h, 3 µM in data set [2] was > 70%. In addition, the Activity result with HEK293 [1] is reported as “Non-Toxic”.
Regarding `CC[C@@H](O)C#CC#C/C=C/[C@@H](O)CCCCCCCCO`, the Activity entry in the data set with HEK293 [1] was “Non-Toxic”.
Regarding `CC[C@@H](O)C#CC#C/C=C/[C@@H](O)CCCCCCCCOC(C)=O`, the Activity entry in the data set on HEK293 [1] is listed as “Non-Toxic”.
With `CCCCCCC(O)/C=C\[C@H](O)C#CC#C[C@@H](O)CC` (some centres undefined), the Activity result with HEK293 [1] was “Non-Toxic”.
